{"source": "ChEMBL document CHEMBL1121680", "about": "“2,4-Diamino-5-benzylpyrimidines and analogues as antibacterial agents. 5. 3',5'-Dimethoxy-4'-substituted-benzyl analogues of trimethoprim” (J Med Chem, 1981)", "key": {"[1]": {"molecular_target": "T1, Dihydrofolate reductase (Rattus norvegicus) (UniProt Q920D2)", "T1 sequence (whole entry)": "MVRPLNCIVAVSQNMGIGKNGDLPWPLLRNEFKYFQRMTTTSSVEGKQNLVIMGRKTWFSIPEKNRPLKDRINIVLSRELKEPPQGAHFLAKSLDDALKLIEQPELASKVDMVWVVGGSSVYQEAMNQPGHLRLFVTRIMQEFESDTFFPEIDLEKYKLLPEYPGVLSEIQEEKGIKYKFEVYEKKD", "experiment": "Compound was tested for inhibitory activity against Dihydrofolate reductase of rat liver at 40000 M"}, "[2]": {"species_on_record": "Mus musculus", "conditions": "Serum"}, "[3]": {"system": "Oryctolagus cuniculus", "experiment": "Peak serum concentration reached within 1 hr of administration of 5 mg/kg oral dose", "assay_type": "functional, organism-based", "parameters": "dose 5 mg/kg"}, "[4]": {"species_on_record": "Mus musculus", "conditions": "Serum", "remark": "listed apart in the source"}, "[5]": {"molecular_target": "T1, Dihydrofolate reductase (Rattus norvegicus)", "experiment": "Compound was tested for inhibitory activity against Dihydrofolate reductase of rat liver at 22400 M"}, "[6]": {"molecular_target": "T2, Dihydrofolate reductase (Rattus norvegicus, UniProt Q920D2)", "T2 sequence (Q920D2 whole entry)": "T1 sequence (whole entry)", "experiment": "Inhibition of rat liver Dihydrofolate reductase.", "conditions": "read-out: I50"}, "[7]": {"system": "Klebsiella pneumoniae", "experiment": "Antimicrobial activity against Klebsiella pneumoniae CN3632 in mice in experiment 1", "assay_type": "functional, Mus musculus"}, "[8]": {"system": "Escherichia coli", "experiment": "Antimicrobial activity against Escherichia coli CN348 in mice in experiment 3", "assay_type": "functional, Mus musculus"}, "[9]": {"system": "Mus musculus", "experiment": "Concentration of compound in serum of mouse 90 min after oral administration of 2 mg dose", "assay_type": "functional, organism-based", "summary_of_the_method": "(§1)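 Single po dose (10 or 2 mg per mouse) to groups of three mice (18–20 g); ~0.2 mL blood drawn from supraorbital plexus at 10–360 min and pooled; serum drug level assayed microbiologically with Bacillus pumilus as test organism. Half-life calculated from curve slopes once compound apparently evenly distributed.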"}, "[10]": {"system": "Streptococcus pyogenes", "experiment": "Antimicrobial activity against streptococcus pyogenes CN10 in mice in experiment 1", "assay_type": "functional, Mus musculus"}, "[11]": {"system": "Escherichia coli", "experiment": "Antimicrobial activity against Escherichia coli CN348 in mice in experiment 1", "assay_type": "functional, Mus musculus"}, "[12]": {"system": "Mus musculus", "experiment": "Concentration of compound in serum of mouse 180 min after oral administration of 2 mg dose", "assay_type": "functional, organism-based", "summary_of_the_method": "as §1"}, "[13]": {"system": "Mus musculus", "experiment": "Concentration of compound in serum of mouse 10 min after oral administration of 10 mg dose", "assay_type": "functional, organism-based", "summary_of_the_method": "as §1"}, "[14]": {"system": "Mus musculus", "experiment": "Concentration of compound in serum of mouse 10 min after oral administration of 2 mg dose", "assay_type": "functional, organism-based", "summary_of_the_method": "as §1"}, "[15]": {"system": "Mus musculus", "experiment": "Concentration of compound in serum of mouse 360 min after oral administration of 2 mg dose", "assay_type": "functional, organism-based", "summary_of_the_method": "as §1"}, "[16]": {"system": "Streptococcus pyogenes", "experiment": "Antimicrobial activity against streptococcus pyogenes CN10 in mice in experiment 3", "assay_type": "functional, Mus musculus"}, "[17]": {"system": "Staphylococcus aureus", "experiment": "Antimicrobial activity against Staphylococcus aureus CN491 in mice in experiment 1", "assay_type": "functional, Mus musculus"}, "[18]": {"system": "Mus musculus", "experiment": "Concentration of compound in serum of mouse 90 min after oral administration of 10 mg dose", "assay_type": "functional, organism-based", "summary_of_the_method": "as §1"}, "[19]": {"system": "Mus musculus", "experiment": "Half-life in serum of mice after oral administration of 2 mg dose", "assay_type": "functional, organism-based", "summary_of_the_method": "as §1"}, "[20]": {"system": "Staphylococcus aureus", "experiment": "Antimicrobial activity against Staphylococcus aureus CN491 in mice in experiment 3", "assay_type": "functional, Mus musculus"}, "[21]": {"system": "Proteus vulgaris", "experiment": "Antimicrobial activity against Proteus vulgaris CN329 in mice in experiment 2", "assay_type": "functional, Mus musculus"}, "[22]": {"system": "Escherichia coli", "experiment": "Antimicrobial activity against Escherichia coli CN348 in mice in experiment 2", "assay_type": "functional, Mus musculus"}, "[23]": {"system": "Mus musculus", "experiment": "Concentration of compound in serum of mouse 360 min after oral administration of 10 mg dose", "assay_type": "functional, organism-based", "summary_of_the_method": "as §1"}, "[24]": {"system": "Klebsiella pneumoniae", "experiment": "Antimicrobial activity against Klebsiella pneumoniae CN3632 in mice in experiment 3", "assay_type": "functional, Mus musculus"}, "[25]": {"system": "Proteus vulgaris", "experiment": "Antimicrobial activity against Proteus vulgaris CN329 in mice in experiment 1", "assay_type": "functional, Mus musculus"}, "[26]": {"molecular_target": "T2, Dihydrofolate reductase", "experiment": "Compound was tested for inhibitory activity against Dihydrofolate Reductase(DHFR) of rat liver", "conditions": "read-out: I50"}, "[27]": {"system": "Mus musculus", "experiment": "Half-life in serum of mice after oral administration of 10 mg dose", "assay_type": "functional, organism-based", "summary_of_the_method": "as §1"}, "[28]": {"system": "Klebsiella pneumoniae", "experiment": "Antimicrobial activity against Klebsiella pneumoniae CN3632 in mice in experiment 2", "assay_type": "functional, Mus musculus"}, "[29]": {"system": "Streptococcus pyogenes", "experiment": "Antimicrobial activity against streptococcus pyogenes CN10 in mice in experiment 2", "assay_type": "functional, Mus musculus"}, "[30]": {"system": "Staphylococcus aureus", "experiment": "Antimicrobial activity against Staphylococcus aureus CN491 in mice in experiment 2", "assay_type": "functional, Mus musculus"}, "[31]": {"system": "Mus musculus", "experiment": "Concentration of compound in serum of mouse 180 min after oral administration of 10 mg dose", "assay_type": "functional, organism-based", "summary_of_the_method": "as §1"}, "[32]": {"system": "Mus musculus", "experiment": "Concentration of compound in serum of mouse 30 min after oral administration of 10 mg dose", "assay_type": "functional, organism-based", "summary_of_the_method": "as §1"}, "[33]": {"molecular_target": "T1, Dihydrofolate reductase (Rattus norvegicus)", "experiment": "Compound was tested for inhibitory activity against Dihydrofolate reductase of rat liver at 10000 M"}, "[34]": {"molecular_target": "T1, Dihydrofolate reductase (Rattus norvegicus)", "experiment": "Compound was tested for inhibitory activity against Dihydrofolate reductase of rat liver at 2400 M"}, "[35]": {"molecular_target": "T1, Dihydrofolate reductase (Rattus norvegicus)", "experiment": "Compound was tested for inhibitory activity against Dihydrofolate reductase of rat liver at 2000 M"}, "[36]": {"molecular_target": "T1, Dihydrofolate reductase (Rattus norvegicus)", "experiment": "Percent inhibition of compound against Dihydrofolate Reductase of rat liver at 27400 M"}, "[37]": {"molecular_target": "T1, Dihydrofolate reductase (Rattus norvegicus)", "experiment": "Compound was tested for inhibitory activity against Dihydrofolate reductase of rat liver at 29000 M"}}, "note": "pIC50: −log10 of the molar value.", "data": [{"smiles": "COc1cc(Cc2cnc(N)nc2N)cc(OC)c1OCCCN1CCN(C)CC1", "values": [{"measurement": "inhibition", "setting": "[1]", "value": 36, "unit": "%"}]}, {"smiles": "COc1cc(Cc2cnc(N)nc2N)cc(OC)c1OC", "values": [{"measurement": "T1/2", "setting": "[2]", "value": 45.6, "unit": "min"}, {"measurement": "Concentration", "setting": "[3]", "value": 2, "unit": "µg/mL"}, {"measurement": "T1/2", "setting": "[4]", "value": 162, "unit": "min"}]}, {"smiles": "COc1cc(Cc2cnc(N)nc2N)cc(OC)c1OCC(=O)O", "values": [{"measurement": "inhibition", "setting": "[5]", "value": 20, "unit": "%"}]}, {"smiles": "COc1cc(Cc2cnc(N)nc2N)cc(OC)c1C", "values": [{"measurement": "pIC50", "setting": "[6]", "value": 3.92}]}, {"smiles": "C=CCOc1c(OC)cc(Cc2cnc(N)nc2N)cc1OC", "values": [{"measurement": "ED50", "setting": "[7]", "value": 4.6, "unit": "mg mouse-1"}, {"measurement": "ED50", "setting": "[8]", "value": ">10", "unit": "mg mouse-1"}, {"measurement": "Concentration", "setting": "[9]", "value": 1, "unit": "µg/mL"}, {"measurement": "ED50", "setting": "[10]", "value": 12, "unit": "mg mouse-1"}, {"measurement": "ED50", "setting": "[11]", "value": 7.5, "unit": "mg mouse-1"}, {"measurement": "Concentration", "setting": "[12]", "value": 0.26, "unit": "µg/mL"}, {"measurement": "Concentration", "setting": "[13]", "value": 84, "unit": "µg/mL"}, {"measurement": "Concentration", "setting": "[14]", "value": 18, "unit": "µg/mL"}, {"measurement": "Concentration", "setting": "[15]", "value": "< 0.1", "unit": "µg/mL"}, {"measurement": "ED50", "setting": "[16]", "value": 5.1, "unit": "mg mouse-1"}, {"measurement": "ED50", "setting": "[17]", "value": 2.5, "unit": "mg mouse-1"}, {"measurement": "Concentration", "setting": "[18]", "value": 51, "unit": "µg/mL"}, {"measurement": "T1/2", "setting": "[19]", "value": 21, "unit": "min"}, {"measurement": "ED50", "setting": "[20]", "value": 8.1, "unit": "mg mouse-1"}, {"measurement": "ED50", "setting": "[21]", "value": ">10", "unit": "mg mouse-1"}, {"measurement": "ED50", "setting": "[22]", "value": 11, "unit": "mg mouse-1"}, {"measurement": "Concentration", "setting": "[23]", "value": 2.8, "unit": "µg/mL"}, {"measurement": "ED50", "setting": "[24]", "value": ">10", "unit": "mg mouse-1"}, {"measurement": "ED50", "setting": "[25]", "value": 10, "unit": "mg mouse-1"}, {"measurement": "pIC50", "setting": "[26]", "value": 3.32}, {"measurement": "T1/2", "setting": "[27]", "value": 66, "unit": "min"}, {"measurement": "ED50", "setting": "[28]", "value": 10, "unit": "mg mouse-1"}, {"measurement": "ED50", "setting": "[29]", "value": 4.3, "unit": "mg mouse-1"}, {"measurement": "ED50", "setting": "[30]", "value": ">10", "unit": "mg mouse-1"}, {"measurement": "Concentration", "setting": "[31]", "value": 27, "unit": "µg/mL"}, {"measurement": "Concentration", "setting": "[32]", "value": 59, "unit": "µg/mL"}]}, {"smiles": "CCc1c(OC)cc(Cc2cnc(N)nc2N)cc1OC", "values": [{"measurement": "pIC50", "setting": "[6]", "value": 3.70}]}, {"smiles": "CCCCCCOc1c(OC)cc(Cc2cnc(N)nc2N)cc1OC", "values": [{"measurement": "pIC50", "setting": "[6]", "value": 3.70}]}, {"smiles": "COc1cc(Cc2cnc(N)nc2N)cc(OC)c1OCCCN", "values": [{"measurement": "inhibition", "setting": "[33]", "value": 39, "unit": "%"}]}, {"smiles": "CCCCCOc1c(OC)cc(Cc2cnc(N)nc2N)cc1OC", "values": [{"measurement": "pIC50", "setting": "[6]", "value": 3.57}]}, {"smiles": "COc1cc(Cc2cnc(N)nc2N)cc(OC)c1OCCCCCCN1C(=O)c2ccccc2C1=O", "values": [{"measurement": "inhibition", "setting": "[34]", "value": 25, "unit": "%"}]}, {"smiles": "COc1cc(Cc2cnc(N)nc2N)cc(OC)c1OCCCCCC(=O)O", "values": [{"measurement": "pIC50", "setting": "[6]", "value": 3.53}]}, {"smiles": "COc1cc(Cc2cnc(N)nc2N)cc(OC)c1OCc1ccc([N+](=O)[O-])cc1", "values": [{"measurement": "inhibition", "setting": "[35]", "value": 23, "unit": "%"}]}, {"smiles": "COc1cc(COc2c(OC)cc(Cc3cnc(N)nc3N)cc2OC)cc(OC)c1OC", "values": [{"measurement": "pIC50", "setting": "[6]", "value": 4.82}]}, {"smiles": "COc1cc(Cc2cnc(N)nc2N)cc(OC)c1OCCN1CCOCC1", "values": [{"measurement": "pIC50", "setting": "[6]", "value": "< 3.36"}]}, {"smiles": "COc1cc(Cc2cnc(N)nc2N)cc(OC)c1OCC(O)CO", "note": "(stereo not given)", "values": [{"measurement": "inhibition", "setting": "[36]", "value": 32, "unit": "%"}]}, {"smiles": "COc1cc(Cc2cnc(N)nc2N)cc(OC)c1Oc1ccc(NC(=O)CBr)cc1", "values": [{"measurement": "inhibition", "setting": "[37]", "value": 37, "unit": "%"}]}, {"smiles": "COc1cc(Cc2cnc(N)nc2N)cc(OC)c1OCCCl", "values": [{"measurement": "pIC50", "setting": "[6]", "value": 3.22}]}, {"smiles": "COc1cc(Cc2cnc(N)nc2N)cc(OC)c1OCCO", "values": [{"measurement": "pIC50", "setting": "[6]", "value": "< 3.40"}]}]}
